The source of these data is paper PMC4026406 (Drug Design, Development and Therapy, 2014).

The structures appear in SMILES notation. Converted amounts (≈) assume the structure as drawn.

In series [1] the test system is Candida albicans IFO 0583. Nature of the series: Determination of MIC. The note with it: IFO0583, read-out: MIC CA. Type of series: cell-based. Summed up:
(§1)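 Broth two-fold dilution against IFO strains. Test compound and reference agents were dissolved in DMSO at 128 μg/mL and diluted two-fold from 128 to 0.5 μg/mL. Wells were inoculated with organism suspensions at 10^6 CFU/mL and incubated at 36°C for 24 h.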

The subject of series [2] is Candida albicans IFO 0583. Nature of the series: Agar disc diffusion, growth inhibition zone. Type of series: cell-based. The note with it: for inhibitory activity against C. albicans (in words): 200 μg/disc, compared with clotrimazole. The method, boiled down:
(§2)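 Filter paper discs (8 mm) were loaded with test compound in DMSO at 200 μg/disc, with gentamicin, ampicillin trihydrate and clotrimazole discs at 100 μg/disc. Discs were placed on Müller–Hinton agar plates previously inoculated with IFO strains and incubated at 37°C. Inhibition zone diameters were read after 24 h for bacteria and 48 h for C. albicans.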
A general note: A growth-free zone around the sample is the usual read-out of agar diffusion tests.

The test system of series [3] is Bacillus subtilis IFO 3007. Description: Determination of MIC. Format: cell-based. The following applies: IFO3007, 24 h, read-out: MIC BS. The method, boiled down: as §1
The test system of series [4] is Escherichia coli IFO 3301. Description: Agar disc diffusion, growth inhibition zone. Type of series: cell-based. The following applies: IFO3301, 24 h, read-out: Diameter of growth inhibition zone EC. The method, boiled down: as §2
Series [5] has as its system carrageenan-induced paw edema. Description: Carrageenan-induced paw edema method in rats. Format: in vivo, Sprague Dawley rats. The following applies: for anti-inflammatory potency ratio relative to indomethacin: 40 mg/kg versus indomethacin. The method, boiled down:
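Male Sprague Dawley rats (140–190 g, 20–23°C, 2-day acclimatisation) were used in groups of five. Test compound (20 or 40 mg/kg) or indomethacin (5 mg/kg) was given i.p. in 1 mL 0.5% aqueous CMC. One hour later, 0.1 mL 1% carrageenan in saline went into the right hind paw, with saline in the left. Paw volume was measured by water plethysmometer at 4 h. Protection was calculated versus vehicle control and reported as mean ± SEM, Student's t-test.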
(In general: The carrageenan paw model is a standard test of acute inflammation.)

The subject of series [6] is Pseudomonas aeruginosa IFO 3448. Nature of the series: Determination of MIC. The following applies: IFO3448, 24 h, read-out: MIC PA. Type of series: cell-based. The method, boiled down: as §1
The subject of series [7] is Escherichia coli IFO 3301. Description: Determination of MIC. The note with it: IFO3301, 24 h, read-out: MIC EC. Type of series: cell-based. The method, boiled down:
as §1

The subject of series [8] is Micrococcus luteus IFO 3232. Nature of the series: Determination of MIC. Type of series: cell-based. The following applies: IFO3232, 24 h, read-out: MIC ML. The method, boiled down: as §1
Series [9] relates to Staphylococcus aureus IFO 3060. Description: Determination of MIC. Type of series: cell-based. The note with it: IFO3060, 24 h, read-out: MIC SA. The method, boiled down: as §1
Another series in a line: Oral acute toxicity. Format: in vivo, mice. The note with it: both, albino, mouse, in vivo, po. Summed up: (§3)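 Albino mice of either sex were dosed in six groups of six. Test compound was given by oral intubation as fresh suspensions (1–12%) in 0.5% aqueous CMC at 250, 500, 750, 1,000, 1,250 and 1,500 mg/kg. Mortality was recorded at 24 h, and LD16, LD50 and LD84 were calculated.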

A further series has as its system normal albino mice. Nature of the series: Oral acute toxicity. The note with it: oral, mice; for LD16 / LD84: mortality at 24 hours. Type of series: in vivo. Summed up:
as §3

Where [10] appears, read: Candida albicans, IFO0583, 48 h, read-out: Diameter of growth inhibition zone CA.

What is called MIC is the lowest concentration that inhibits growth of the organism. Broadly, the zone of inhibition is the extent of the growth-free halo in a diffusion test. For `Clc1ccccc1C(c1ccccc1)(c1ccccc1)n1ccnc1` [Clotrimazole, clotrimazole, reference compound], the minimal inhibitory concentration (MIC) in series [1] stood at 2 µg/mL (≈ 5.8 µM). For the same compound, in series [2] (setting [10]), the zone of inhibition at 100 µg/disc turned out to be 21 mm.

With `CCOC(=O)N1CCN(Cn2nc(C34CC5CC(CC(C5)C3)C4)n(-c3ccccc3)c2=S)CC1` [Compound 6b, Ethyl 4-{[3-(adamantan-1-yl)-4-phenyl-5-sulfanylidene-4,5-dihydro-1H-1,2,4-triazol-1-yl]methyl}piperazine-1-carboxylate], the minimal inhibitory concentration (MIC) in series [3] came to 16 µg/mL (≈ 33.2 µM). Moreover, the zone of inhibition at 200 µg/disc in series [2] (setting [10]) and in [4] was less than 10 mm in each case.

Regarding `COCCSc1nnc(C23CC4CC(CC(C4)C2)C3)n1-c1ccccc1` [Compound 11, 5-(1-Adamantyl)-3-[(2-methoxyethyl)sulfanyl]-4-phenyl-1,2,4-triazole], the “reduction in edema at both dose levels” value in series [5] (20 and 40 mg/kg intraperitoneal, rats) is reported as “did not show any significant anti-inflammatory activity”. For the same compound, the zone of inhibition at 200 µg/disc in [2] (setting [10]) and in [4] was less than 10 mm throughout.

Regarding `CC1(C)S[C@@H]2[C@H](NC(=O)[C@H](N)c3ccccc3)C(=O)N2[C@H]1C(=O)O` [Ampicillin, ampicillin, reference compound], the MIC in [6] was 2 µg/mL (≈ 5.72 µM); in series [3], 0.5 µg/mL (≈ 1.43 µM); in series [7], 2 µg/mL (≈ 5.72 µM); in series [8], 2 µg/mL (≈ 5.72 µM); in [9] it was 2 µg/mL (≈ 5.72 µM). Also, in series [4], the zone of inhibition at 100 µg/disc is 17 mm.

Consider `CN(C)CCSc1nnc(C23CC4CC(CC(C4)C2)C3)n1C` [Compound 9a, 2-{[5-(Adamantan-1-yl)-4-methyl-4H-1,2,4-triazol-3-yl]sulfanyl}-N,N-dimethyl-ethanamine], for which the zone of inhibition at 200 µg/disc in series [2] (setting [10]) and in series [4] was less than 10 mm throughout.

What is called LD50 is the dose expected to kill half of the subjects tested. Take `CCOC(=O)CSc1nnc(C23CC4CC(CC(C4)C2)C3)n1-c1ccccc1` [Compound 13, Ethyl 2-[5-(1-adamantyl)-4-phenyl-1,2,4-triazol-3-ylsulfanyl]acetate]: the minimal inhibitory concentration (MIC) in series [3] is 16 µg/mL (≈ 40.2 µM). Moreover, the “anti-inflammatory potency ratio relative to indomethacin” value in [5] is “about 15%”. Moreover, in series [9], the MIC was found to be 4 µg/mL (≈ 10.1 µM). In series [2], the “inhibitory activity against C. albicans (in words)” value is given as “marginal activity”. The zone of inhibition at 200 µg/disc in series [2] (setting [10]) was found to be 12 mm. Further, the median lethal dose (LD50) at 24 h in “Oral acute toxicity” was determined as 924 mg/kg. In the series on normal albino mice, the “LD50 as percent of that of indomethacin” value is 5.41%, the LD16 was determined as 499 mg/kg and the LD84 is on record as 1,435 mg/kg. The zone of inhibition at 200 µg/disc in [4] was less than 10 mm.

Regarding `CNC(C)C1CCC(N)C(OC2C(N)CC(N)C(OC3OCC(C)(O)C(NC)C3O)C2O)O1` (centres unmarked) [Gentamicin, gentamicin, reference compound], the minimal inhibitory concentration (MIC) in series [6] amounted to 1 µg/mL (≈ 2.09 µM); in [3], 2 µg/mL (≈ 4.19 µM); in [7] it was 0.5 µg/mL (≈ 1.05 µM); in [8], 2 µg/mL (≈ 4.19 µM); in series [9], 2 µg/mL (≈ 4.19 µM). Moreover, the zone of inhibition at 100 µg/disc in series [4] was found to be 20 mm.

`O=C(O)CSc1nnc(C23CC4CC(CC(C4)C2)C3)n1-c1ccccc1` [Compound 14, 2-[5-(1-Adamantyl)-4-phenyl-1,2,4-triazol-3-ylsulfanyl]acetic acid]: in series [5], the “anti-inflammatory potency ratio relative to indomethacin” value was “about 15%”. The MIC in [9] worked out at 8 µg/mL (≈ 21.7 µM). Further, the “inhibitory activity against C. albicans (in words)” value in series [2] is “marginal activity”. In addition, the zone of inhibition at 200 µg/disc in [2] (setting [10]) turned out to be 12 mm. The compound also returned an LD50 at 24 h in “Oral acute toxicity” of 554 mg/kg. Moreover, in the series on normal albino mice, the “LD50 as percent of that of indomethacin” value is 9.03%, the LD16 was 295 mg/kg and the LD84 was 1,338 mg/kg. Also, the zone of inhibition at 200 µg/disc in series [4] is less than 10 mm.
